# Test results: publication PMC3921099 (Neurochemical research, 2013)
# Columns and labels:
# [1] = target: α1β3δ receptors (Rattus norvegicus, UniProt P62813+P63079); test: Two electrode voltage clamp in Xenopus oocytes, modulation of GABA current; assay type: cell-based; conditions: for stimulation of GABA EC3: 10 μM concentration
# Procedure, shortened: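 α1β3δ receptors from rat cRNAs injected at 3:1:5 into Xenopus oocytes, expressed ≥24 h. Two-electrode clamp at −60 mV, room temperature. GABA concentration–response curves (including 1 μM and 1 mM GABA) recorded with and without 10 μM test compound, currents normalised to maximum evoked current. Hill fits. Curves with and without modulator compared by paired Student's t test, P<0.05, n = 4.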
# [2] = target: T1, α1β3γ2 receptors (Rattus norvegicus, UniProt P62813+P63079); conditions: 10 μM concentration; cited from earlier work
# [3] = target: T2, α6β3γ2 receptors (Rattus norvegicus, UniProt P30191+P63079); conditions: 10 μM concentration; cited from earlier work
# [4] = target: T3, α4β3γ2 receptors (Rattus norvegicus, UniProt P28471+P63079); conditions: cited from earlier work
# [5] = target: α4β3δ receptors (Rattus norvegicus, UniProt P28471+P63079); test: Two electrode voltage clamp in Xenopus oocytes, modulation of GABA EC3 current; assay type: cell-based
# Procedure, shortened: (§1)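 Oocytes injected with rat α, β and δ cRNAs (3:1:5, 2.5–4 ng total) and held ≥24 h at 18 °C before collagenase defolliculation. Voltage clamped at −60 mV, room temperature, perfused 6 ml/min with Ringer (pH 7.4). GABA EC3 (3–7 % of individual maximum) co-applied with test compound after 30 s pre-application, 0.1 % DMSO final. Concentration–response fit with Hill equation, bottom fixed at 100 %. Mean ± SEM, ≥3 oocytes, ≥2 batches.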
# [6] = target: α6β3δ receptors (Rattus norvegicus, UniProt P30191+P63079); test: as above; assay type: cell-based; conditions: 10 μM concentration
# Procedure, shortened: as §1
# [7] = target: α1β2δ receptors (Rattus norvegicus, UniProt P62813+P63138); test: as above; assay type: cell-based
# Procedure, shortened: as §1
# [8] = target: T4, α1β3 receptors (Rattus norvegicus, UniProt P62813+P63079); test: Two electrode voltage clamp in Xenopus oocytes, modulation of GABA EC3 current; assay type: cell-based
# Procedure, shortened: (§2)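 Rat α and β3 cRNAs (capped, polyadenylated) injected at 1:1 into Xenopus oocytes, 2.5–4 ng per oocyte, at least 24 h at 18 °C, then defolliculated. Two-electrode voltage clamp at −60 mV, room temperature, in Xenopus Ringer (pH 7.4). GABA titrated to 3–7 % of each oocyte's maximum (EC3). Test compound (0.1 % DMSO final) pre-applied 30 s, then co-applied with GABA until peak. Washout up to 15 min between applications. Responses are % of the GABA control. Mean ± SEM from ≥3 oocytes, ≥2 batches.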
# [9] = target: α2β3 receptors (Rattus norvegicus, UniProt P23576+P63079); test: as above; assay type: cell-based; conditions: 10 μM concentration
# Procedure, shortened: as §2
# [10] = target: α1β1δ receptors (Rattus norvegicus, UniProt P15431+P62813); test: Two electrode voltage clamp in Xenopus oocytes, modulation of GABA EC3 current; assay type: cell-based
# Procedure, shortened: as §1
# [11] = target: T4, α1β3 receptors; conditions: 10 μM concentration; cited from earlier work
# [12] = target: benzodiazepine binding site of α1β3γ2 receptors; conditions: read-out: IC50 of [3H]Ro15-1788 binding; cited from earlier work
# [13] = target: T3, α4β3γ2 receptors; test: Two electrode voltage clamp in Xenopus oocytes, modulation of GABA EC3 current; assay type: cell-based; conditions: 10 μM concentration
# Procedure, shortened: (§3)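 Rat αxβ3γ2 cRNAs injected into Xenopus oocytes at a 1:1:5 ratio, 2.5–4 ng total, incubated at least 36 h at 18 °C before defolliculation. Two-electrode clamp at −60 mV, room temperature, Ringer pH 7.4. GABA at EC3 (3–7 % of the cell's maximum current). Test compound (0.1 % DMSO) pre-applied 30 s, then co-applied with GABA to peak. Effects are % of GABA EC3 current. Mean ± SEM, ≥3 oocytes from ≥2 batches.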
# [14] = tested on: α1S204Cβ3δ receptors; test: Two electrode voltage clamp, steric hindrance; assay type: cell-based, rat; conditions: 10 μM, MTSEA-biotin treated
# [15] = target: α1S204Cβ3δ receptors (Rattus norvegicus, UniProt P62813+P63079, S231C); test: Two electrode voltage clamp, steric hindrance; assay type: cell-based; conditions: 10 μM, without MTSEA-biotin
# [16] = target: T2, α6β3γ2 receptors; test: Two electrode voltage clamp in Xenopus oocytes, modulation of GABA EC3 current; assay type: cell-based; conditions: 10 μM concentration
# Procedure, shortened: as §3
# [17] = target: α1S204Cβ3Q64C receptors (Rattus norvegicus, UniProt P62813+P63079, Q89C/S231C); test: Two electrode voltage clamp, steric hindrance; assay type: cell-based
# Procedure, shortened: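 Oocytes expressing rat α1S204C with β3Q64C (1:1 cRNA) were defolliculated, then immersed 3 min in freshly made 2 mM MTSEA-biotin in Ringer containing GABA EC3, washed 5 min and recorded the same day. Two-electrode clamp at −60 mV with GABA EC3 plus test compound, compared with untreated oocytes. Mean ± SEM, n = 3–4.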
# [18] = target: α1β3Q64Cδ receptors (Rattus norvegicus, UniProt P62813+P63079, Q89C); test: Two electrode voltage clamp, steric hindrance; assay type: cell-based; conditions: 10 μM
# Procedure, shortened: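 α1, β3Q64C and δ cRNAs injected at 3:1:5. Defolliculated oocytes were exposed 3 min to freshly prepared 2 mM MTSEA-biotin in Ringer with GABA EC3, rinsed 5 min and used the same day. Untreated oocytes served as comparison. GABA EC3 response to 10 μM test compound measured by two-electrode clamp at −60 mV. Treated and untreated groups compared by unpaired Student's t test, P<0.05.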
# [19] = target: α3β3 receptors (Rattus norvegicus, UniProt P20236+P63079); test: Two electrode voltage clamp in Xenopus oocytes, modulation of GABA EC3 current; assay type: cell-based; conditions: 10 μM concentration
# Procedure, shortened: as §2
# [20] = target: α5β3 receptors (Rattus norvegicus, UniProt P19969+P63079); test: as above; assay type: cell-based; conditions: 10 μM
# Procedure, shortened: as §2
# [21] = tested on: αβδ receptors; test: Two electrode voltage clamp, DS2 test for incorporation of the delta subunit; assay type: cell-based, rat; conditions: 10 μM DS2 (experiments not shown)
# Procedure, shortened: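 Expression of δ checked in every oocyte injected with α, β and δ cRNAs: GABA-induced current tested with addition of 10 μM DS2, under two-electrode voltage clamp at −60 mV, room temperature, in Xenopus Ringer.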
# [22] = target: T1, α1β3γ2 receptors; test: Two electrode voltage clamp in Xenopus oocytes, modulation of GABA EC3 current; assay type: cell-based; conditions: GABA alone
# [23] = α1β3δ receptors, LAU 157 up to 30 μM (experiments not shown)
# T4 sequence (P62813 28-455): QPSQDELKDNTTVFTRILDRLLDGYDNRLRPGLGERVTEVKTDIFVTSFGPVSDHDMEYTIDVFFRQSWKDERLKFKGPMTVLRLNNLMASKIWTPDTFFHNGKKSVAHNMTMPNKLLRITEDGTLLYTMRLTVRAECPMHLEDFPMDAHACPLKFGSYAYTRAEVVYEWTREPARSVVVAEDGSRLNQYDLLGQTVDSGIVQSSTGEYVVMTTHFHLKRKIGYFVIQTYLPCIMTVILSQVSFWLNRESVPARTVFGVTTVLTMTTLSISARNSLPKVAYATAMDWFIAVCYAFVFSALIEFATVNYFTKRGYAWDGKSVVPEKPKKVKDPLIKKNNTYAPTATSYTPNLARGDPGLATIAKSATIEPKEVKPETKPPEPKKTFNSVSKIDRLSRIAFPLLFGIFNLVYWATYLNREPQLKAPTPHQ
# T4 sequence (P63079 26-473): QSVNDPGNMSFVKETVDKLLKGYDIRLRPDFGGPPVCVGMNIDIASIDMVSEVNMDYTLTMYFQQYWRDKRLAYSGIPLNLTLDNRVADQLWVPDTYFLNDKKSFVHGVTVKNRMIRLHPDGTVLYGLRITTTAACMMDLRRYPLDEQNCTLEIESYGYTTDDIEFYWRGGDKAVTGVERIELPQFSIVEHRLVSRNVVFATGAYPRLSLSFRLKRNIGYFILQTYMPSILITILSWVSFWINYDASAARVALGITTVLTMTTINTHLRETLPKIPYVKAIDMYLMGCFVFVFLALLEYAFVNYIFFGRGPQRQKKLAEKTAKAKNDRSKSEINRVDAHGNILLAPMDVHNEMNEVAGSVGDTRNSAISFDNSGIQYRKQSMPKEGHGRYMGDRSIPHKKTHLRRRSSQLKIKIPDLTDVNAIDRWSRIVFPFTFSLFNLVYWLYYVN
# Chain of α1β2δ receptors (P62813 28-455): as the sequence (P62813 28-455) above
# Chain of α1β2δ receptors (P63138 25-474 limits assumed): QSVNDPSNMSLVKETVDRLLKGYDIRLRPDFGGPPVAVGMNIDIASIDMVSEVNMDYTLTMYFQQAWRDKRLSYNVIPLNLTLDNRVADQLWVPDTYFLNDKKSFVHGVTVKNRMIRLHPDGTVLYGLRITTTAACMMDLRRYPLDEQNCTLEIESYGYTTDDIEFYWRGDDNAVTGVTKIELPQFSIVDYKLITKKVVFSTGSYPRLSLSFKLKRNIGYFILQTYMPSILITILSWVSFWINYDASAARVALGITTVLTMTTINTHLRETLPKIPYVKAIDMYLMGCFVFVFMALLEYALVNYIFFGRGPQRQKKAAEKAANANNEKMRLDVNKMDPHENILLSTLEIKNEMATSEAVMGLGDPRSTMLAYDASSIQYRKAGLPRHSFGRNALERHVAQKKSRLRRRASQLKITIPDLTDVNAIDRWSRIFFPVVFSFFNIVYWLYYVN
# Chain of α1β2δ receptors (P18506 17-449 partner limits assumed): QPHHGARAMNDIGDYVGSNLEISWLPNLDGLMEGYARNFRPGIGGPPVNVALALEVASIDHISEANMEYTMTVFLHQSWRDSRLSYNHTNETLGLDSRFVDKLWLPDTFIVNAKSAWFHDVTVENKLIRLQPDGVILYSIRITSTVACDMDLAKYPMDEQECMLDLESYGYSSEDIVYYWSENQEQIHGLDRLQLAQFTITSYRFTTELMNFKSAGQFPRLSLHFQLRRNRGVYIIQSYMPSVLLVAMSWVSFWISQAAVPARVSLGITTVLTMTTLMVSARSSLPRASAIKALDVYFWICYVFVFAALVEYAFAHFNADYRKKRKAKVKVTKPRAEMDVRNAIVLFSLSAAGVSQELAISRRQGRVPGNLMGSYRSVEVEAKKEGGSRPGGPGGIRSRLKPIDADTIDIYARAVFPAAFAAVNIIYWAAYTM
# Chain of α1β3δ receptors (P62813 28-455): as the sequence (P62813 28-455) above
# Chain of α1β3δ receptors (P63079 26-473): as the sequence (P63079 26-473) above
# Chain of α1β3δ receptors (P18506 17-449 partner limits assumed): as the sequence (P18506 17-449 partner limits assumed) above
# Chain of α1β3Q64Cδ receptors (P62813 28-455): as the sequence (P62813 28-455) above
# Chain of α1β3Q64Cδ receptors (P63079 26-473 Q89C): as the sequence (P63079 26-473) above, with Q64C counted along it
# Chain of α1β3Q64Cδ receptors (P18506 25-449 partner): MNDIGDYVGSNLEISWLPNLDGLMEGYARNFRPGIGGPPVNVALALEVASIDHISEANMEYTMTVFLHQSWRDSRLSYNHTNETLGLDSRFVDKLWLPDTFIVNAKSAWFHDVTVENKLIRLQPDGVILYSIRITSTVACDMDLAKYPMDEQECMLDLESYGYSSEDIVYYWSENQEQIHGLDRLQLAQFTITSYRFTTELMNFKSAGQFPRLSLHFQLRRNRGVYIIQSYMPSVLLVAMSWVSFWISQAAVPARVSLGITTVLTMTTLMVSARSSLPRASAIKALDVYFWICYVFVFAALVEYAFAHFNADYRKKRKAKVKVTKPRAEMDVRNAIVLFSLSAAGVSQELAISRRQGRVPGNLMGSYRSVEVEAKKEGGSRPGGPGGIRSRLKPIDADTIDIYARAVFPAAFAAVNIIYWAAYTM
compound,measurement,setting,value
"COc1ccc(-n2nc3c4cc(Cl)ccc4[nH]cc-3c2=O)cc1 [PZ-II-028, 8-chloro-2-(4-methoxyphenyl)-2H-pyrazolo[4,3-c]quinolin-3(5H)-one, reference compound]",stimulation of GABA EC3,[1]; α1β3δ receptors,1186 ± 89%
same,stimulation of GABA-induced currents,[2],939 ± 64
same,stimulation of GABA-induced current,[3],1871 ± 28%
same,modulation of GABA-induced currents,[4],226 ± 14%
same,modulation of GABA-induced currents,"[5]; α4β3δ receptors, concentration not given",425 ± 26%
same,stimulation of GABA EC3,[6],1152 ± 106%
"O=c1c2c[nH]c3ccc(Cl)cc3c-2nn1-c1ccc([N+](=O)[O-])cc1 [LAU 157, 8-chloro-2-(4-nitrophenyl)-2H-pyrazolo[4,3-c]quinolin-3(5H)-one]",modulation of GABA EC3,[1]; α1β3δ receptors,did not significantly modulate
same,inhibition of the effects of 1 μM DS2,[1]; [23],did not inhibit
same,inhibition of the effects of 3 μM tracazolate,[1]; [23],did not inhibit
same,inhibition of the effect of 1 μM LAU 177,"[1]; α1β3δ receptors, increasing concentrations of LAU 157",complete inhibition
same,modulation of GABA EC3,[7]; α1β2δ receptors,did not significantly modulate
same,inhibition of the effect of 1 μM LAU 177,"[7]; α1β2δ receptors, increasing concentrations of LAU 157",complete inhibition
same,modulation of GABA EC3,[8],did not significantly modulate
same,inhibition of the effect of 1 μM LAU 177,[8]; increasing concentrations of LAU 157,complete inhibition
"COc1ccc2[nH]cc3c(=O)n(-c4ccc(C#N)cc4)nc-3c2c1 [LAU 177, 4-(8-methoxy-3-oxo-3,5-dihydro-2H-pyrazolo[4,3-c]quinolin-2-yl)benzonitrile]",stimulation of GABA EC3,[9],981 ± 20 % of GABA EC3
same,EC50,[1],1 µM
same,enhancement of the conductance induced by maximal GABA concentrations,"[1]; α1β3δ receptors, 10 μM LAU 177",about 12 times
same,change of GABA EC50 by the modulator,"[1]; α1β3δ receptors, 10 μM LAU 177, paired Student's t test p>0.05",no significant change
same,stimulation of GABA EC3,[1]; α1β3δ receptors,3285 ± 257%
same,GABA-induced current in the presence of LAU 177,"[1]; α1β3δ receptors, 1 mM GABA, 10 μM LAU 177",13 μA
same,"efficacy compared to α1β2,3δ receptors",[10],drastically reduced
same,stimulation to % of GABA EC3,[11],1063 ± 128 % of GABA EC3
same,IC50,[12],0.00075 ± 0.00081 µM
same,stimulation of GABA EC3,[13],981 ± 52%
same,stimulation of GABA EC3 after incubation with MTSEA biotin,[14],1884 ± 311%
same,stimulation of GABA EC3,[15],5278 ± 1008%
same,EC50,[7],> 10.7 µM
same,stimulation of GABA EC3,"[7]; α1β2δ receptors, 10 μM concentration",2843 ± 396%
same,"enhancement of GABA-induced currents, up to % of GABA EC3","[8]; concentration dependent, maximum",1152 ± 145 % of GABA EC3
same,stimulation of GABA EC3,[16],1622 ± 87%
same,current enhancement in the presence of MTSEA-biotin,[17]; MTSEA-biotin treated,drastically reduced
same,enhancement of GABA-induced currents compared with α1β3 receptors,[17]; without MTSEA-biotin,to a similar extent with a comparable potency
same,stimulation of GABA EC3,"[5]; α4β3δ receptors (printed δ4β3δ), 10 μM concentration",1365 ± 117%
same,stimulation of GABA EC3,[6],1639 ± 244%
same,stimulation of GABA EC3 after incubation with MTSEA biotin,[18]; MTSEA-biotin treated,1754 ± 568%
same,stimulation of GABA EC3,[18]; without MTSEA-biotin,6941 ± 1268%
same,stimulation of GABA EC3,[19],913 ± 178 % of GABA EC3
same,enhancement of the GABA-induced current,[20],about 528 ± 103 % GABA
"O=C(Nc1c(-c2cccs2)nc2ccccn12)c1ccc(Cl)cc1 [DS2, 4-Chloro-N-[2-(2-thienyl)imidazo[1,-2-a]pyridin-3-yl]benzamide, reference compound]",enhancement of GABA-induced currents,[21],dramatically enhanced
same,stimulation to % of GABA EC3,"[1]; α1β3δ receptors, 1 μM DS2 (experiments not shown)",400 % of GABA EC3
"CCCCNc1c(C(=O)OCC)c(C)nc2c1cnn2CC [tracazolate, 4-(butylamino)-1-ethyl-6-methyl-1H-pyrazolo[3,4-b]pyridine-5-carboxylate, reference compound]",stimulation to % of GABA EC3,"[1]; α1β3δ receptors, 3 μM tracazolate (experiments not shown)",900 % of GABA EC3
"NCCCC(=O)O [GABA, gamma-aminobutyric acid, reference compound]",maximal GABA-induced effect (current),"[1]; α1β3δ receptors, GABA alone",about 1 μA
same,GABA-induced current (maximal),[8]; GABA alone,8 μA
same,GABA-induced current (maximal),[22],16 μA
